According to the RNAGym collection of RNA variant scans (doi:10.1126/science.aae0568):
Fewer inactive variants are shown than the library holds.

B1: tRNA (parent)
chain: GUUCCGUUGGCGUAAUGGUAACGCGUCUCCCUCCUAAGGAGAAGACUGCGGGUUCGAGUCCCGUACGGAACG

Variants of: B1
Assay: yeast fitness relative to wild type (ratio to wild type); higher = fitter; tRNA-Arg(CCU), competitive growth, 37 C, YPD
In short: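 Variants of the tRNA-Arg(CCU) gene, chemically synthesised with a 3% per-site mutation rate at 69 sites, were placed at the native genomic locus in Saccharomyces cerevisiae. The pooled strains were competed in YPD at 37°C for 24 hours in six parallel replicates. Gene amplicons from the start population and from each end population were read by 100-nucleotide paired-end sequencing. Darwinian fitness relative to wild type came from changes in genotype frequencies; genotypes needed ≥ 100 starting reads, and estimates < 0.5 were set to 0.5.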

Row | Variant | yeast fitness
1 | GUUCCGUUGGCGUAAUGGUAACGUGUCUCCCUCCUAAGGAGAAGACAGCGGGUUCGAGUCCCGUACGGAACG | 0.683
2 | GUUCCGUUGGCGUAAUGGUAACGUGUCUCCCCCCUAAGCAGAAGACUGCGGGUUCGAGUCCCGUACGGAACG | 0.517
3 | GUUCCGUUGGCGUAAUGGUAACGUGUCUCCCUCCUAAGGAGAAGACUGCGGGUUCAAGUCCCGUACGGAACG | 0.998
4 | GUUCCGUUGGCGUAAUGGUAACGCAUCUCCCUCCUACGGAGAAGACUGCGCGUUCGGGUCCCGUACGGAACG | ≤ 0.5
5 | GUUCCGUUGGCGUAAUGGUAACGUGUCUCCCUCCUAAGGAGAAGACUGCGGGUUCGAGCCCCGUACGGCACG | 0.618
6 | GUUCCGUUGGCGUAAUGGUAACGUGUCUCCCUCCCAAGGAGAAGACUGCGGGUUCGAGUCCCGUACGGAACG | 0.778
7 | GUUCCGUUGGCGUAAUGGUAACGUGUCUCCCUCCUAAGGAGAAGACCGCGGGUUCGAGCCCCGUACGGUACG | ≤ 0.5
8 | GUUCCGUUGGCGUAAUGGUAACGUGACGCCCUCCUAAGGAGAAGACUGCGGAUUCGAGUCCCGUACGGAACG | ≤ 0.5
9 | GUUCCGUUGGCGUAAUGGUAACGUGUCUCCCUCCUAAGGAGAAGACUGCGAGUUCGAGUCCCGUACAGAACG | 0.556
10 | GUUCCGUUGGCGUAAUGGUAACGUGUCUCCCUCCUAAGGAGAAAACUGAGGGUUCGAGACCCGUACGGAACG | 0.528
11 | GUUCCGUUGGCGUAAUGGUAACGUGUCUCCCUCCUAAGGAGAAGACUGCGGGUUCGAGUCCCGUACGCAACG | 0.823
12 | GUUCCGUUGGCGUAAUGGUAACGUGUCUCCCUCCUAAGGAGAAGACUGCGGGUUCGAGUCCCGUACGUAACG | 0.892
13 | GUUCCGUUGGCGUAAUGGUAACGCAUCUCCCUCCUAAGGCGAAGACUGCGGGUUCGAGUCCCGUACGGAACG | 0.839
14 | GUUCCGUUGGCGUAAUGGUAACGCAUCUCCCUCCUUAGGAGAAGCCUGCGGGUACGAGUCCCGUACGGAACG | ≤ 0.5
15 | GUUCCGUUGGCGUAAUGGUAACGUGUCUCCCUCCUAAGGAGAAGACUGCGGGUUCGAGUCCCGUACGAAUCG | 0.647
16 | GUUCCGUUGGCGUAAUGGUAACGUGUCUCCCUCCUAAGGAGAAGACUGCGGGUUCGAGUCCCGUACGAACCG | 0.656
17 | GUUCCGUUGGCGUAAUGGUAACGUGUCUCCCUCCUAAGGAGAAGACUGCGCGCUCGAGUCCCGUACGGAACG | ≤ 0.5
18 | GUUCCGUUGGCGUAAUGGUAACGUGUCCCCCUCCUAGGGAGAAGACUGCGGGUUCGAGUCCUGUACGGAACG | ≤ 0.5
19 | GUUCCGUUGGCGUAAUGGUAACGUGUCUCCCUCCUAAGGAGAAGACUGCAGGUUCGAGUCCCGUACGGACCG | 0.658

Row | Variant | yeast fitness
20 | GUUCCGUUGGCGUAAUGGUAACGUGUCUCCCUCCUAAGGAGAAAACUGCGGGUUCGAGUCCCGUACGGAACG | 0.912
21 | GUUCCGUUGGCGUAAUGGUAACGCAUCUCCCUCCUAUGGAGAAGACGGCGGGUUCCAGUCCCGUACGGAACG | 0.601
22 | GUUCCGUUGGCGUAAUGGUAACGUGUCUCCCUCCUAAGGAGAAGACUGCGGGUUCGAGACCCGUACGGAACG | 0.875
23 | GUUCCGUUGGCGUAAUGGUAACGCAUCUCCCUCCUAUGGCGAAGACUGCGGGUUCGAGUCCCGUACGGAACG | 0.68
24 | GUUCCGUUGGCGUAAUGGUAACGUCUCUCCCUCCUAAGGAGAAGAAUGCGGGUUCGAGUCCCGUACGGAACG | 1.02
25 | GUUCCGUUGGCGUAAUGGUAACGCAUCUCCCUCCUACGGAGAAGACUGCGGGUUCGAGUCCCGUACGUAACG | 0.702
26 | GUUCCGUUGGCGUAAUGGUAACGUGUCCCCCUCCUAAGGAGAAGACUGCGGGUUCGAGUCCCGUACGGAACG | 0.988
27 | GUUCCGUUGGCGUAAUGGUAACGUGUCUCCCGCCUAAGGAGAAGACUGCGAGUUCGAGUCCCGUACGGAACG | ≤ 0.5
28 | GUUCCGUUGGCGUAAUGGUAACGUGUCUCCCUCCUAAGGAGAAGACUGCAGGUUCGAGUCCCGUUCGGAACG | 0.569
29 | GUUCCGUUGGCGUAAUGGUAACGUGUCUCCCUCCUAAGGAGAAGACUGCGGGUUCGAGUCCCGUACUGAACG | 0.869
30 | GUUCCGUUGGCGUAAUGGUAACGUGUCUCCCUCCUAAGGAGAAGACUGCGGGUUCGAGUCCCGUACCGAACG | 0.698
31 | GUUCCGUUGGCGUAAUGGUAACGUGUCUCCCUCCUAAGGAGAAGACUGCGGGUUCGAGAGCCGUACGGAACG | 0.754
32 | GUUCCGUUGGCGUAAUGGUAACGUGUCUCCCUCCCAACGAGAAGACUGCGGGUUCGAGUCCUGUACGGGACG | 0.723
33 | GUUCCGUUGGCGUAAUGGUAACGUGUCUCCCUCCUAAGGAGAAGACUGCCGGUUCGAGUCCCGUACGGAACG | 0.774
34 | GUUCCGUUGGCGUAAUGGUAACGUGUCUCCCCCCUAAGGAGAAGAAUGCGGGUUCGAGUCCCGUACGGAACG | 0.967
35 | GUUCCGUUGGCGUAAUGGUAACGUGACGCCCUCCUAAGGAGAAGACUACGGGUUCGUGUCCCGUACGGAACG | ≤ 0.5
36 | GUUCCGUUGGCGUAAUGGUAACGCAUCUCCCUCCUAAGGCGAAGAUUGCGGGUUCGAGUCCCGUACGGAACG | 0.978
37 | GUUCCGUUGGCGUAAUGGUAACGCAUCUCCCUCCUAAGGCGAAGACUGCGGGUUGGAGUCACGUACGGAACG | ≤ 0.5
